# Assay results: ChEMBL document CHEMBL1671788, “Discovery, synthesis, and structure-activity relationship development of a series of N-(4-acetamido)phenylpicolinamides as positive allosteric modulators of metabotropic glutamate receptor 4 (mGlu(4)) with CNS exposure in rats” (J Med Chem, 2011)
# Activity calls are given as the source filed them. The rule behind the calls is not given here.
# What was measured:
# [1] = target: Metabotropic glutamate receptor 4 (Rattus norvegicus) (UniProt P31423); assay: Positive allosteric modulation of rat mGluR4 expressed in CHO cells coexpressing Gqi5 assessed as calcium mobilization relative to PHCCC; type: functional, cell-based
# [2] = target: Cytochrome P450 2D6 (Homo sapiens, UniProt P10635); assay: Inhibition of human CYP2D6
# In short: (§1)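 Human liver microsomes (final 0.1 mg/mL) in 0.1 M potassium phosphate, pH 7.4, with a probe cocktail: phenacetin 10 µM (1A2), diclofenac 5 µM (2C9), dextromethorphan 5 µM (2D6) and midazolam 2 µM (3A4). Compound at 100 nM–30 µM final, in duplicate, preincubated 15 min at 37 °C. NADPH (1 mM) reaction ran 8 min, was quenched with cold acetonitrile, and read by LC/MS/MS (MRM). IC50 determined.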
# [3] = target: Metabotropic glutamate receptor 1 (Rattus norvegicus) (UniProt P23385); assay: Positive allosteric modulation in rat mGluR1 receptor expressed in HEK293 cells assessed as effect on calcium mobilization at 10 uM relative to glutamate
# [4] = target: Metabotropic glutamate receptor 4 (Homo sapiens, UniProt Q14833); assay: Positive allosteric modulation of human mGluR4 expressed in CHO cells coexpressing Gqi5 assessed as calcium mobilization relative to PHCCC; type: functional, cell-based
# In short: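 CHO cells stably expressing human mGlu4 with Gqi5 were plated at 30,000 cells/well and grown overnight. Cells were loaded with 1 µM Fluo-4 AM for 45 min at 37 °C in HBSS/HEPES/2.5 mM probenecid buffer. […] Ca2+ fluorescence was read (ex 470, em 540 nm). Curves were fitted with a four-parameter logistic; ≥3 independent runs in triplicate.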
# [5] = target: Metabotropic glutamate receptor 5 (Rattus norvegicus) (UniProt P31424); assay: Positive allosteric modulation in rat mGluR5 receptor expressed in HEK293 cells assessed as effect on calcium mobilization at 10 uM relative to glutamate
# [6] = in vivo; conditions: Sprague-Dawley, rat, brain/plasma, iv, 1 mg/kg
# [7] = target: Metabotropic glutamate receptor 3 (Rattus norvegicus) (UniProt P31422); assay: Positive allosteric modulation in rat mGluR3 receptor expressed in HEK293 cells assessed as effect on thallium flux at 10 uM relative to glutamate; type: cell-based
# In short: (§2)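 HEK-293 cells co-expressing the rat receptor and GIRK channels, plated at 15,000 cells/well overnight, then loaded with BTC-AM (1.7 µM) for 1 h at room temperature. Vehicle or compound at 10 µM final was added, and 2.5 min later a full glutamate concentration-response was given in thallium-containing buffer. Thallium flux was read by fluorescence and the leftward or rightward shift of the glutamate curve recorded.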
# [8] = Plasma protein binding in Sprague-Dawley rat; type: ADME, cell-free; conditions: read-out: PPB
# In short: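 Equilibrium dialysis of compound spiked into rat plasma against 25 mM phosphate buffer, pH 7.4. Dialysis ran 4 h at 37 °C with shaking. Both chambers were matrix-matched, extracted with cold acetonitrile and quantified by LC/MS/MS. Triplicate within one plate.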
# [9] = in vivo; conditions: Sprague-Dawley, rat, sc, 10 mg/kg
# [10] = test system: Plasma; assay: Cmax in Sprague-Dawley rat plasma at 10 mg/kg, sc; type: ADME, organism-based; design: dose 10 mg/kg, route subcutaneous; conditions: in vivo
# In short: (§3)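 Rats dosed subcutaneously at 10 mg/kg as a 10% tween 80 microsuspension. […] In vivo samples were quantified by LC/MS/MS (ESI, positive-mode MRM) after gradient elution on a C18 column.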
# [11] = target: Metabotropic glutamate receptor 6 (Rattus norvegicus) (UniProt P35349); assay: Positive allosteric modulation in rat mGluR6 receptor expressed in HEK293 cells assessed as effect on thallium flux at 10 uM relative to glutamate; type: cell-based
# [12] = AUC in Sprague-Dawley rat plasma at 10 mg/kg, sc; type: ADME, organism-based; design: dose 10 mg/kg, route subcutaneous
# [13] = target: Metabotropic glutamate receptor 2 (Rattus norvegicus) (UniProt P31421); assay: Positive allosteric modulation in rat mGluR2 receptor expressed in HEK293 cells assessed as effect on thallium flux at 10 uM relative to glutamate; type: cell-based; in short: as §2
# [14] = target: T1, Cytochrome P450 1A2 (Homo sapiens, UniProt P05177); assay: Inhibition of human CYP1A2; in short: as §1
# T1 sequence (P05177 whole entry): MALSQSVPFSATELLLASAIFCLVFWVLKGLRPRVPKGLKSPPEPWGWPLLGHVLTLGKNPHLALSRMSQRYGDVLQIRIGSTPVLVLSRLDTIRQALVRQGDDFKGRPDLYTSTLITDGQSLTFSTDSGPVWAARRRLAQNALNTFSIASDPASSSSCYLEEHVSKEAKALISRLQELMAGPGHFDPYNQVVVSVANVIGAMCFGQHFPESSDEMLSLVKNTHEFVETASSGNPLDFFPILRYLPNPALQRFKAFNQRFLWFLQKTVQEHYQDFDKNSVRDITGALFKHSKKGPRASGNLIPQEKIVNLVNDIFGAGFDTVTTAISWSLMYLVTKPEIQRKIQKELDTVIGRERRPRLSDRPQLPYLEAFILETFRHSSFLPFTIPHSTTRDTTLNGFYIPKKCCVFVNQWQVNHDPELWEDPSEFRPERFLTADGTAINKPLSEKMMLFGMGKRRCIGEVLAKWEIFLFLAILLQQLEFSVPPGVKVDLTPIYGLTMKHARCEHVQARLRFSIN
# [15] = target: Cytochrome P450 3A4 (Homo sapiens, UniProt P08684); assay: Inhibition of human CYP3A4; in short: as §1
# [16] = target: Metabotropic glutamate receptor 4 (Rattus norvegicus, UniProt P31423); assay: Positive allosteric modulation of rat mGluR4 expressed in CHO cells coexpressing Gqi5 assessed as calcium mobilization; type: functional, cell-based; conditions: read-out: EC50
# [17] = test system: Plasma; assay: AUC in Sprague-Dawley rat brain at 10 mg/kg, sc; type: ADME, organism-based; design: dose 10 mg/kg, route subcutaneous; conditions: in vivo
# [18] = Cmax in Sprague-Dawley rat brain at 10 mg/kg, sc; type: ADME, organism-based; design: dose 10 mg/kg, route subcutaneous; in short: as §3
# [19] = target: Cytochrome P450 2C9 (Homo sapiens, UniProt P11712); assay: Inhibition of human CYP2C9; in short: as §1
# Sequence of Metabotropic glutamate receptor 6 (Rattus norvegicus) (P35349 whole entry): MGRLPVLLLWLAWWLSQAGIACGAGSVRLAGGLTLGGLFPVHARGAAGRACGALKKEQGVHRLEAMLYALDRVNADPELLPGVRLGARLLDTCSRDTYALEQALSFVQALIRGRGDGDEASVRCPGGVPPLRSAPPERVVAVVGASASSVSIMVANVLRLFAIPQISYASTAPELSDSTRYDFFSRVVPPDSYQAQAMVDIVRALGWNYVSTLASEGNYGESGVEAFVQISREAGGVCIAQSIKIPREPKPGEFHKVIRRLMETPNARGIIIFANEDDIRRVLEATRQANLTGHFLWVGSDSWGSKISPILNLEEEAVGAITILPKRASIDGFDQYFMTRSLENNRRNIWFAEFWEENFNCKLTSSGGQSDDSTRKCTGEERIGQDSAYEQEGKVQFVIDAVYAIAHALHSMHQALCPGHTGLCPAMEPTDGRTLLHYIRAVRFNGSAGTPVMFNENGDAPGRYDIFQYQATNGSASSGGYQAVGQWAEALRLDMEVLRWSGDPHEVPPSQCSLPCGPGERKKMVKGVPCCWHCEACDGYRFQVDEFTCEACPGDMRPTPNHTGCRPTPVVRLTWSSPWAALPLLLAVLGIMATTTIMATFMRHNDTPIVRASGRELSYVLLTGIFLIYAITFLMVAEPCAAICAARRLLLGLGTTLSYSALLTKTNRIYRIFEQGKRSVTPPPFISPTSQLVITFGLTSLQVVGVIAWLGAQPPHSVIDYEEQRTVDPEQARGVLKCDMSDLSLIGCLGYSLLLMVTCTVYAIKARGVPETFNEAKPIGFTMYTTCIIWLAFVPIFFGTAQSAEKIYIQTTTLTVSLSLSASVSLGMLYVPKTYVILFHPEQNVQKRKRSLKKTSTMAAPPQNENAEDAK
# Sequence of Metabotropic glutamate receptor 4 (Homo sapiens, UniProt Q14833) (Q14833 whole entry): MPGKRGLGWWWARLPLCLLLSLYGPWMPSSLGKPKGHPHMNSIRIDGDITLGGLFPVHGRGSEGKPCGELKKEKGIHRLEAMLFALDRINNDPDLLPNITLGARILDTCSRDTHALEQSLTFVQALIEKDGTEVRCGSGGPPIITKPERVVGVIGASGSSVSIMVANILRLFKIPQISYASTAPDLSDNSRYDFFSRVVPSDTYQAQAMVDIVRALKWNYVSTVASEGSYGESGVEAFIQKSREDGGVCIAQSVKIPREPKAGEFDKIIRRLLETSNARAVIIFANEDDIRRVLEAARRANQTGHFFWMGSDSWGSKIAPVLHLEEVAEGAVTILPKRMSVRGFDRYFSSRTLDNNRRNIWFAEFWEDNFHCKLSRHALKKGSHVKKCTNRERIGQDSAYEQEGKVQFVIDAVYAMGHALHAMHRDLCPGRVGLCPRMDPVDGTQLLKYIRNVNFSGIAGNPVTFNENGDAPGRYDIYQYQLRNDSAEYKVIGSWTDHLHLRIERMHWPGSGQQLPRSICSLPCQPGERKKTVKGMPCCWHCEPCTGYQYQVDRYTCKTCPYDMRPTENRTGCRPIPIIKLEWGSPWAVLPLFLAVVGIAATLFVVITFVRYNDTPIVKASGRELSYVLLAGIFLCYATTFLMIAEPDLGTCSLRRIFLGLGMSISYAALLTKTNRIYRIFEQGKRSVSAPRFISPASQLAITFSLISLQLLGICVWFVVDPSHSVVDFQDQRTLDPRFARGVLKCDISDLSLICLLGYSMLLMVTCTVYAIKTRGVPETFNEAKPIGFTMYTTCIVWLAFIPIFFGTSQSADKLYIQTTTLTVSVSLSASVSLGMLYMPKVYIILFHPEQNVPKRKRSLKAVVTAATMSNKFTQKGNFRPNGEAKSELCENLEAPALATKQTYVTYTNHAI
# Sequence of Metabotropic glutamate receptor 1 (Rattus norvegicus) (P23385 19-1199 limits assumed): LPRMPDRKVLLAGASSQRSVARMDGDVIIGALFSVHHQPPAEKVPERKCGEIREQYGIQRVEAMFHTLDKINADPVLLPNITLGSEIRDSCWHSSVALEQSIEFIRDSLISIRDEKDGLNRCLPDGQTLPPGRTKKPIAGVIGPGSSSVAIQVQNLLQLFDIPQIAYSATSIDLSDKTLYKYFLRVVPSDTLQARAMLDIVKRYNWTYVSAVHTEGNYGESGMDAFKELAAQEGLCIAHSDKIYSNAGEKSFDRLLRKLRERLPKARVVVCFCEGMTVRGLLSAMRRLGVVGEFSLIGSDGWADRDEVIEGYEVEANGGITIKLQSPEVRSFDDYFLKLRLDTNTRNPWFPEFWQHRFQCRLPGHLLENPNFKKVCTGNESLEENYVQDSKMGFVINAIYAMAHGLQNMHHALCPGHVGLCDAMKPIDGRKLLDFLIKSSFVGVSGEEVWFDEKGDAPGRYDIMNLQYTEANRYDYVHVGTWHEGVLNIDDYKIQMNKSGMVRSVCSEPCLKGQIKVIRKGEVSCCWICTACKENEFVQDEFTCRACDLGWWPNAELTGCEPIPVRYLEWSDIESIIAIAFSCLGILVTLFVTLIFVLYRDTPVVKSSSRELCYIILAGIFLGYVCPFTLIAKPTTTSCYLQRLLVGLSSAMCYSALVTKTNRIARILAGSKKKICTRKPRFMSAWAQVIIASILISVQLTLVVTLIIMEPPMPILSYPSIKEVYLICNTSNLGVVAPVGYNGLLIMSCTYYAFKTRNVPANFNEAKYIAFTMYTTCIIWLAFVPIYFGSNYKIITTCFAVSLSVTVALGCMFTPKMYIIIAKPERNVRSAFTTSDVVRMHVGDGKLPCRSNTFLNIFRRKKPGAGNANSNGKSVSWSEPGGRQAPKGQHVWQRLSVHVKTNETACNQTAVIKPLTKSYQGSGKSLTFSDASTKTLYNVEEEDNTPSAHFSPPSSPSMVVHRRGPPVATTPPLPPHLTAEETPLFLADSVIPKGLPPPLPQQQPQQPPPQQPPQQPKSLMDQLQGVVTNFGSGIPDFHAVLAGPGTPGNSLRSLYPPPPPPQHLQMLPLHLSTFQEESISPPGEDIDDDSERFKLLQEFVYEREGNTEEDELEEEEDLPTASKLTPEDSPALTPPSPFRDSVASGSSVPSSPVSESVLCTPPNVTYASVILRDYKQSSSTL
# Sequence of Metabotropic glutamate receptor 5 (Rattus norvegicus) (P31424 21-1203 limits assumed): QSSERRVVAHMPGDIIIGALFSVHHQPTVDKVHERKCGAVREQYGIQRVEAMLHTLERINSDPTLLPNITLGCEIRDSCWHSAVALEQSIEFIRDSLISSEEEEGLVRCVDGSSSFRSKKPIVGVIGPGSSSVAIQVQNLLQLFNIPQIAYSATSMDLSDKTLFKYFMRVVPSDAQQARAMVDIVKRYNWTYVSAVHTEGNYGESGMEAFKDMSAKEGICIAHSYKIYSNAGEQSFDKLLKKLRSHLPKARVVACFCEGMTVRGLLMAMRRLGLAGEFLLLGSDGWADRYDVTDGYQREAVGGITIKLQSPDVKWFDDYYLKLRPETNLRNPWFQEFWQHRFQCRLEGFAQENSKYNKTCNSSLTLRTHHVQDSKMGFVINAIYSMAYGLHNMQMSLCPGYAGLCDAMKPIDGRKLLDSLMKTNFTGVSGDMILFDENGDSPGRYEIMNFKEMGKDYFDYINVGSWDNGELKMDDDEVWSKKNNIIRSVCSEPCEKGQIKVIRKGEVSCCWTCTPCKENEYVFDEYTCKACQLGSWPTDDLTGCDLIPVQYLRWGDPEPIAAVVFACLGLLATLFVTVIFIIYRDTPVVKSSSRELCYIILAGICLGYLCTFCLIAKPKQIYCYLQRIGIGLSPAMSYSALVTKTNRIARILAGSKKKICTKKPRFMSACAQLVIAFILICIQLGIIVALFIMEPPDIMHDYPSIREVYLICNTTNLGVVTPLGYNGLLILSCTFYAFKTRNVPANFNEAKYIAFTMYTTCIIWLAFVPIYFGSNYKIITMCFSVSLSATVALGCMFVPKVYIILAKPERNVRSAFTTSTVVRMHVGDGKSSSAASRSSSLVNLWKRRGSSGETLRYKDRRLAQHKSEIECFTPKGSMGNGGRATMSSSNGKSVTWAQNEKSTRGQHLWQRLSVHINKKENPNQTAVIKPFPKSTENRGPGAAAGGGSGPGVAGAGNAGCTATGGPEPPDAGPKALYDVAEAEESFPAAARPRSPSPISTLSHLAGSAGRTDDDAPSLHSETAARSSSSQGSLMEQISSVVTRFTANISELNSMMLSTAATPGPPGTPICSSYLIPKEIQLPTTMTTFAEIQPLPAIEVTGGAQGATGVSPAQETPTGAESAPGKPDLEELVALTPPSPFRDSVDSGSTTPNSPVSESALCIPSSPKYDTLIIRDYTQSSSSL
# Sequence of Cytochrome P450 3A4 (P08684 whole entry): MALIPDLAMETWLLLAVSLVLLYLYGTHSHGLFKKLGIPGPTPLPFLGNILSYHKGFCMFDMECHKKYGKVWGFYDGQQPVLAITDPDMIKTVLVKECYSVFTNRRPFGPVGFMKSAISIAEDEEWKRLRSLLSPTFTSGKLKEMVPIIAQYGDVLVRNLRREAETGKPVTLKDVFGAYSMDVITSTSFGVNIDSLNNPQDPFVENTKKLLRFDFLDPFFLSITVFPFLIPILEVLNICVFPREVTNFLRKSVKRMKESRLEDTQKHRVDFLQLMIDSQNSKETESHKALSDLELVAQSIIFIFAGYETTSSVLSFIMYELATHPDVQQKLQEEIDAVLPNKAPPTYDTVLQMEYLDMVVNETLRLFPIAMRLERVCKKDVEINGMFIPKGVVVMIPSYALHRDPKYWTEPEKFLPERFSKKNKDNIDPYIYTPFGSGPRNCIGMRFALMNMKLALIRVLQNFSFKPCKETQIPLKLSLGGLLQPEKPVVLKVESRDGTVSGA
smiles,measurement,setting,value
O=C(Nc1ccc(NC(=O)c2ccccc2Cl)c(Cl)c1)c1ccccn1,Activity,[1],128%
same,INH,[2],13.1 µM
same,Activity,[3],inactive
same,Activity,[4],77.9%
same,Activity,[5],inactive
same,Kp,[6],1.04
same,Activity,[7],inactive
same,fraction unbound,[8],< 0.005
same,Tmax,[9],30 min
same,Cmax,[10],198.1 ng/mL
same,Activity,[11],inactive
same,AUC(0-t),[12],658 ng·h/mL
same,Activity,[13],inactive
same,INH,[14],> 30 µM
same,INH,[15],> 30 µM
same,EC50,[16],570 nM
same,AUC,[17],681 ng·h/g
same,Cmax,[18],163 ng/g
same,INH,[19],11.8 µM
